According to ChEMBL document CHEMBL3877264, “Quinolidene-rhodanine conjugates: Facile synthesis and biological evaluation” (Eur J Med Chem, 2017):
≈ marks a conversion by molar mass, not a printed value.

Assays:
Type in all cases: functional
[1] = test system: Candida albicans; assay: Antifungal activity against Candida albicans NCIM 3471 by standard agar method
Summary of the method: (§1)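 MICs determined by standard agar method; DMSO as solvent control.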

[2] = test system: Bacillus subtilis; assay: Growth inhibition of Bacillus subtilis NCIM 2079 at 10 ug/ml measured after 12 hrs relative to control; conditions: NCIM 2079, 12 h, read-out: GI
Summary of the method: (§2)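 Bacteria grown in LB at 37 °C and 180 rpm to OD 1. Compounds added to wells, then 0.1% inoculum of 1 OD culture (620 nm). Growth read as OD at 620 nm after 8 h for gram-negative and after 12 h for gram-positive strains.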

[3] = test system: Staphylococcus aureus; assay: Growth inhibition of Staphylococcus aureus NCIM 2010 at 3 ug/ml measured after 12 hrs relative to control; conditions: NCIM 2010, 12 h, read-out: GI; summary of the method: as §2
[4] = test system: Pseudomonas fluorescens; assay: Antibacterial activity against Pseudomonas fluorescens NCIM 2036 measured after 8 hrs; conditions: NCIM 2036, 8 h; summary of the method: as §2
[5] = test system: Mycobacterium tuberculosis; assay: Growth inhibition of Mycobacterium tuberculosis H37Ra ATCC 25177 at dormant stage measured after 12 days by XTT dye based two fold dilution method; conditions: H37Ra ATCC 25177, 288 h
Summary of the method: (§3)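 MTB H37Ra was grown in Dubos medium, then exposed in Mycobacterium pheli minimal medium (pH 6.6) to compounds dissolved in DMSO. The assay ended on day 8 (active) or day 12 (dormant). Viable cells were measured by XTT reduction menadione assay at 470 nm, blank-corrected, relative to vehicle control. Triplicates were expressed as mean ± SD. MIC came from dose-response curves.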

[6] = test system: Mycobacterium tuberculosis; assay: Growth inhibition of Mycobacterium bovis BCG ATCC 35743 at dormant stage measured after 12 days by nitrate reductase dye based two fold dilution method; conditions: BCG str. ATCC 35743, 288 h
Summary of the method: (§4)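 M. bovis BCG was grown in Dubos medium and assayed in Mycobacterium pheli minimal medium (pH 6.6), with compounds from DMSO stocks. Incubation lasted 8 days for active and 12 days for dormant cultures. Viability was read by nitrate reductase at 540 nm against cell-free blanks, with vehicle set as 100% growth. Primary screen was at 30, 10 and 3 µg/ml, in triplicate, mean ± SD. MIC was taken from dose-response curves.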

[7] = test system: Staphylococcus aureus; assay: Growth inhibition of Staphylococcus aureus NCIM 2010 at 30 ug/ml measured after 12 hrs relative to control; conditions: NCIM 2010, 12 h, read-out: GI; summary of the method: as §2
[8] = test system: Escherichia coli; assay: Antibacterial activity against Escherichia coli NCIM 2688 measured after 8 hrs; conditions: NCIM 2688, 8 h; summary of the method: as §2
[9] = test system: Staphylococcus aureus; assay: Antibacterial activity against of Staphylococcus aureus NCIM 2010 measured after 12 hrs; conditions: NCIM 2010, 12 h; summary of the method: as §2
[10] = test system: Pseudomonas fluorescens; assay: Growth inhibition of Pseudomonas fluorescens NCIM 2036 at 10 ug/ml measured after 8 hrs relative to control; conditions: NCIM 2036, 8 h, read-out: GI; summary of the method: as §2
[11] = test system: Escherichia coli; assay: Growth inhibition of Escherichia coli NCIM 2688 at 30 ug/ml measured after 8 hrs relative to control; conditions: NCIM 2688, 8 h, read-out: GI; summary of the method: as §2
[12] = test system: Pseudomonas fluorescens; assay: Growth inhibition of Pseudomonas fluorescens NCIM 2036 at 30 ug/ml measured after 8 hrs relative to control; conditions: NCIM 2036, 8 h, read-out: GI; summary of the method: as §2
[13] = test system: Mycobacterium tuberculosis; assay: Growth inhibition of Mycobacterium bovis BCG ATCC 35743 at dormant stage at 3 ug/ml measured after 12 days by nitrate reductase dye based two fold dilution method relative to control; conditions: BCG str. ATCC 35743, 288 h, read-out: GI; summary of the method: as §4
[14] = test system: Aspergillus niger; assay: Antifungal activity against Aspergillus niger NCIM 1196 by standard agar method; summary of the method: as §1
[15] = test system: Bacillus subtilis; assay: Antibacterial activity against Bacillus subtilis NCIM 2079 measured after 12 hrs; conditions: NCIM 2079, 12 h; summary of the method: as §2
[16] = test system: Staphylococcus aureus; assay: Growth inhibition of Staphylococcus aureus NCIM 2010 at 10 ug/ml measured after 12 hrs relative to control; conditions: NCIM 2010, 12 h, read-out: GI; summary of the method: as §2
[17] = test system: Mycobacterium tuberculosis; assay: Growth inhibition of Mycobacterium tuberculosis H37Ra ATCC 25177 at active stage measured after 8 days by XTT dye based two fold dilution method; conditions: H37Ra ATCC 25177, 192 h; summary of the method: as §3
[18] = test system: Bacillus subtilis; assay: Growth inhibition of Bacillus subtilis NCIM 2079 at 3 ug/ml measured after 12 hrs relative to control; conditions: NCIM 2079, 12 h, read-out: GI; summary of the method: as §2
[19] = test system: Escherichia coli; assay: Growth inhibition of Escherichia coli NCIM 2688 at 3 ug/ml measured after 8 hrs relative to control; conditions: NCIM 2688, 8 h, read-out: GI; summary of the method: as §2
[20] = test system: Mycobacterium tuberculosis; assay: Growth inhibition of Mycobacterium bovis BCG ATCC 35743 at dormant stage at 10 ug/ml measured after 12 days by nitrate reductase dye based two fold dilution method relative to control; conditions: BCG str. ATCC 35743, 288 h, read-out: GI; summary of the method: as §4
[21] = test system: Aspergillus flavus; assay: Antifungal activity against Aspergillus flavus NCIM 539 by standard agar method; summary of the method: as §1
[22] = Antifungal activity against Fusarium oxysporum NCIM 1332 by standard agar method; summary of the method: as §1
[23] = test system: Mycobacterium tuberculosis; assay: Growth inhibition of Mycobacterium bovis BCG ATCC 35743 at dormant stage at 30 ug/ml measured after 12 days by nitrate reductase dye based two fold dilution method relative to control; conditions: BCG str. ATCC 35743, 288 h, read-out: GI; summary of the method: as §4
[24] = test system: Escherichia coli; assay: Growth inhibition of Escherichia coli NCIM 2688 at 10 ug/ml measured after 8 hrs relative to control; conditions: NCIM 2688, 8 h, read-out: GI; summary of the method: as §2
[25] = Antifungal activity against Cryptococcus neoformans NCIM 576 by standard agar method; summary of the method: as §1
[26] = test system: Mycobacterium tuberculosis; assay: Growth inhibition of Mycobacterium bovis BCG ATCC 35743 at active stage measured after 8 days by nitrate reductase dye based two fold dilution method; conditions: BCG str. ATCC 35743, 192 h; summary of the method: as §4
[27] = test system: Bacillus subtilis; assay: Growth inhibition of Bacillus subtilis NCIM 2079 at 30 ug/ml measured after 12 hrs relative to control; conditions: NCIM 2079, 12 h, read-out: GI; summary of the method: as §2
[28] = test system: Pseudomonas fluorescens; assay: Growth inhibition of Pseudomonas fluorescens NCIM 2036 at 3 ug/ml measured after 8 hrs relative to control; conditions: NCIM 2036, 8 h, read-out: GI; summary of the method: as §2

Work on O=C(O)CCN1C(=O)/C(=C/c2cc3ccccc3nc2Cl)SC1=S yielded an MIC [1] of 100 µg/mL (≈ 264 µM), an inhibition of growth at 10 µg/mL [2] of 6.32% and an inhibition of growth at 3 µg/mL [3] of -28.2%. The MIC [4] was over 30 µg/mL, the IC50 [5] was over 30 µg/mL and the IC90 [5] was over 30 µg/mL. It also gave an IC50 [6] of over 30 µg/mL, an IC90 [6] of over 30 µg/mL and an inhibition of growth at 30 µg/mL [7] of -22.9%. It also gave an MIC [8] of over 30 µg/mL, an MIC [9] of over 30 µg/mL and an inhibition of growth at 10 µg/mL [10] of -0.29%. The inhibition of growth at 30 µg/mL [11] was -59%, the inhibition of growth at 30 µg/mL [12] was -6.76% and the inhibition of growth at 3 µg/mL [13] was -3.3%. The MIC [14] was 75 µg/mL (≈ 198 µM), the MIC [15] was over 30 µg/mL and the inhibition of growth at 10 µg/mL [16] was -20.6%. For the same molecule, the IC50 [17] was over 30 µg/mL, the IC90 [17] was over 30 µg/mL and the inhibition of growth at 3 µg/mL [18] was 3%. The inhibition of growth at 3 µg/mL [19] was -47.5%, the inhibition of growth at 10 µg/mL [20] was -18.9% and the MIC [21] was 50 µg/mL (≈ 132 µM). The MIC [22] was 125 µg/mL (≈ 330 µM), the inhibition of growth at 30 µg/mL [23] was 49.1% and the inhibition of growth at 10 µg/mL [24] was -52.5%. The MIC [25] was 50 µg/mL (≈ 132 µM), the IC50 [26] was over 30 µg/mL and the IC90 [26] was over 30 µg/mL. It also gave an inhibition of growth at 30 µg/mL [27] of 6.41% and an inhibition of growth at 3 µg/mL [28] of -48%.
